For data set [1], the target named is T1, ATP-dependent translocase ABCB1 (Homo sapiens, UniProt P08183). The data set is described as follows: Stimulation of human ABCB1 ATPase activity expressed in high-five insect cell membrane vesicles by colorimetric analysis. The method, boiled down:
(§1)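 Vanadate-sensitive ABCB1 ATPase activity in High Five insect cell membrane vesicles, measured with a commercial ATPase kit under a modified protocol; compound tested across 0-40 µM; maximal fold stimulation and concentration giving 50% stimulation derived.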

Data set [2] deals with T1, ATP-dependent translocase ABCB1. The data set is described as follows: Inhibition of ABCB1 in human SW620/AD300 cells assessed as potentiation of paclitaxel-induced cytotoxicity by measuring fold reduction in paclitaxel IC50 at 1 uM after 72 hrs by MTT assay. The data set is classed as cell-based. The essentials: (§2)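 SW620/AD300 cells (~5×10^3/well) treated with graded paclitaxel with or without modulator (2 µM, or 0.5-2 µM in dose series; 0.1% DMSO solvent control) for 72 h; MTT (5 mg/mL stock) added 4 h, absorbance 490 nm. IC50 as mean ± SD of three independent runs; reversal fold = paclitaxel IC50 without/with modulator.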
In general terms: Tetrazolium assays rely on reduction of a dye to a coloured formazan, in cell work by metabolically active cells.

Data set [3] has the same target. The data set can be described thus: Binding affinity to ABCB1 in human SW620/AD300 cells assessed as thermal stabilization preincubated for 30 mins followed by incubation at 40 to 61 degC for 3 mins by CETSA. It counts as cell-based. Conditions: 0.05 h. The essentials:
(§3)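 SW620/AD300 cells lysed by three liquid-nitrogen freeze-thaw cycles; ultracentrifuged supernatant split into compound-treated and solvent-control portions, incubated 30 min at 37℃, aliquoted and heated 3 min at 40, 43, 46, 49, 52, 55, 58 or 61℃; remaining ABCB1 or ABCC1 detected by western blotting.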

Another data set relates to SW-620. The data set can be described thus: Inhibition of [3H]-paclitaxel efflux in human SW620 cells up to 4 uM preincubated for 4 hrs followed by [3H]-paclitaxel addition for 2 hrs measured after 120 mins by liquid scintillation counting method. The data set is classed as functional, cell-based. The essentials:
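After 2 h loading with 0.1 µM [3H]-paclitaxel (following 4 h compound pre-exposure), SW620 or SW620/AD300 cells moved to label-free medium for a 2 h efflux phase; samples taken at 0, 30, 60 and 120 min and radioactivity counted by liquid scintillation. Three independent assays, mean ± SD.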

Data set [4] has as its target T1, ATP-dependent translocase ABCB1. The data set is described as follows: Inhibition of ABCB1 (unknown origin) expressed in HEK293 cells assessed as potentiation of vincristine-induced cytotoxicity by measuring fold reduction in vincristine IC50 at 1 uM preincubated for 4 hrs followed by vincristine addition measured after 72 hrs by MTT assay. It counts as cell-based.

For data set [5] the target is unchanged. The data set can be described thus: Inhibition of ABCB1 in human SW620/AD300 cells assessed as potentiation of paclitaxel-induced cytotoxicity by measuring fold reduction in paclitaxel IC50 at 2 uM after 72 hrs by MTT assay relative to paclitaxel alone. The data set is classed as cell-based. The method, boiled down: as §2
Data set [6] has the same target. The data set can be described thus: Stimulation of human ABCB1 ATPase activity expressed in high-five insect cell membrane vesicles assessed as compound concentration required for 50% stimulation by colorimetric analysis. Conditions: read-out: Activity. The method, boiled down: as §1
For data set [7] the target is unchanged. The data set can be described thus: Inhibition of ABCB1 in human SW620/AD300 cells assessed as decrease in rhodamine 123 efflux preincubated for 4 hrs followed by 30 mins incubation in Rho-123 containing medium and subsequent incubation in Rho-123 free medium up to 120 mins by flow cytometry. It counts as cell-based. The essentials: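 Cells loaded with rhodamine 123 as in the accumulation assay (4 h compound pre-exposure, 1 µg/mL dye 30 min, 37℃), then kept in dye-free medium with or without reversal agent for 30, 60, 90 or 120 min at 37℃; intracellular fluorescence read by flow cytometry at 488/530 nm. Three independent experiments.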
In general terms: In flow cytometry, cells or beads pass a laser one at a time.

For data set [8], the target named is Multidrug resistance-associated protein 1 (Homo sapiens, UniProt P33527). The data set is described as follows: Binding affinity at ABCC1 in human SW620/AD300 cells assessed as thermal stabilization preincubated for 30 mins followed by incubation 40 to 61 degC for 3 mins by CETSA. The data set is classed as cell-based. Conditions: 0.05 h. The method, boiled down:
as §3

Data set [9] is described as follows: Cytotoxicity against human SW620 cells assessed as survival at 2 uM after 72 hrs by MTT assay relative to control. It counts as cell-based, SW-620. Conditions: read-out: Survival.

Active and inactive are the calls of the source. The calls are words filed in the database; no cut-off is given here. Where only a bound is given, the exact number is not on record here.

T1 sequence (P08183 whole entry): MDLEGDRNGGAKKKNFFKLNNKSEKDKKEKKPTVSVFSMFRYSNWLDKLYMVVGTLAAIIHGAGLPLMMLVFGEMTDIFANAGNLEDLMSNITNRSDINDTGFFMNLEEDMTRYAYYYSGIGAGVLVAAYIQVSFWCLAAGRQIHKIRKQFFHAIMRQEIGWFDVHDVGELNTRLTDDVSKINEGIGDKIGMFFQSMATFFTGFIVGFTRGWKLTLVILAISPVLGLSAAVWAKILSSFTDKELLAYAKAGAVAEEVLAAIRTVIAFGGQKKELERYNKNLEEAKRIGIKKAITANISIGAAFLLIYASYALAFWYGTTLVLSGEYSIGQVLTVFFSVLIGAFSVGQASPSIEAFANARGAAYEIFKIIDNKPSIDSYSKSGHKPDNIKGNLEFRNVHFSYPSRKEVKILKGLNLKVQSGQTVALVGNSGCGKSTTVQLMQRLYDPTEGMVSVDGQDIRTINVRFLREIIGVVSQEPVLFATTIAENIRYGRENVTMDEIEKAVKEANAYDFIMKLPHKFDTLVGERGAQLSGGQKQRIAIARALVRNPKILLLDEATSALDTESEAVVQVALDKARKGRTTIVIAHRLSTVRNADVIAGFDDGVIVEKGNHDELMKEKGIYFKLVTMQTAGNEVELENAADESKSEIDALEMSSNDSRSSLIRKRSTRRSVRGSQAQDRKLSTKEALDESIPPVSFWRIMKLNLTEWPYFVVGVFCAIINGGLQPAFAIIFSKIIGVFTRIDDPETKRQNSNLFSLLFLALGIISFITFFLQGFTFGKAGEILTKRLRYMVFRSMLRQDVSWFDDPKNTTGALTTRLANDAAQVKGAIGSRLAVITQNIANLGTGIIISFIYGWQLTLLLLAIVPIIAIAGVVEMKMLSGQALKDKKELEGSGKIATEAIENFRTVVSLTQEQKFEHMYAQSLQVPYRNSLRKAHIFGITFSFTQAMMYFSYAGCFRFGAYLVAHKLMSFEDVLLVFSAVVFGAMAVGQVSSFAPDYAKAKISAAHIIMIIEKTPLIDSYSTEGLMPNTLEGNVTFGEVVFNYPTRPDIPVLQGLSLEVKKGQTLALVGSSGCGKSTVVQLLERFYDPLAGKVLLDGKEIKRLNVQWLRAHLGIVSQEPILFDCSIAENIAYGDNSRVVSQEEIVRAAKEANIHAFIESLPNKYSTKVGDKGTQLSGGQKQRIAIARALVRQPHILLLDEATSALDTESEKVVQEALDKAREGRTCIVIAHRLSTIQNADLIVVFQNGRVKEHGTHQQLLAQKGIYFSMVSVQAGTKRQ
Sequence of Multidrug resistance-associated protein 1 (P33527 whole entry): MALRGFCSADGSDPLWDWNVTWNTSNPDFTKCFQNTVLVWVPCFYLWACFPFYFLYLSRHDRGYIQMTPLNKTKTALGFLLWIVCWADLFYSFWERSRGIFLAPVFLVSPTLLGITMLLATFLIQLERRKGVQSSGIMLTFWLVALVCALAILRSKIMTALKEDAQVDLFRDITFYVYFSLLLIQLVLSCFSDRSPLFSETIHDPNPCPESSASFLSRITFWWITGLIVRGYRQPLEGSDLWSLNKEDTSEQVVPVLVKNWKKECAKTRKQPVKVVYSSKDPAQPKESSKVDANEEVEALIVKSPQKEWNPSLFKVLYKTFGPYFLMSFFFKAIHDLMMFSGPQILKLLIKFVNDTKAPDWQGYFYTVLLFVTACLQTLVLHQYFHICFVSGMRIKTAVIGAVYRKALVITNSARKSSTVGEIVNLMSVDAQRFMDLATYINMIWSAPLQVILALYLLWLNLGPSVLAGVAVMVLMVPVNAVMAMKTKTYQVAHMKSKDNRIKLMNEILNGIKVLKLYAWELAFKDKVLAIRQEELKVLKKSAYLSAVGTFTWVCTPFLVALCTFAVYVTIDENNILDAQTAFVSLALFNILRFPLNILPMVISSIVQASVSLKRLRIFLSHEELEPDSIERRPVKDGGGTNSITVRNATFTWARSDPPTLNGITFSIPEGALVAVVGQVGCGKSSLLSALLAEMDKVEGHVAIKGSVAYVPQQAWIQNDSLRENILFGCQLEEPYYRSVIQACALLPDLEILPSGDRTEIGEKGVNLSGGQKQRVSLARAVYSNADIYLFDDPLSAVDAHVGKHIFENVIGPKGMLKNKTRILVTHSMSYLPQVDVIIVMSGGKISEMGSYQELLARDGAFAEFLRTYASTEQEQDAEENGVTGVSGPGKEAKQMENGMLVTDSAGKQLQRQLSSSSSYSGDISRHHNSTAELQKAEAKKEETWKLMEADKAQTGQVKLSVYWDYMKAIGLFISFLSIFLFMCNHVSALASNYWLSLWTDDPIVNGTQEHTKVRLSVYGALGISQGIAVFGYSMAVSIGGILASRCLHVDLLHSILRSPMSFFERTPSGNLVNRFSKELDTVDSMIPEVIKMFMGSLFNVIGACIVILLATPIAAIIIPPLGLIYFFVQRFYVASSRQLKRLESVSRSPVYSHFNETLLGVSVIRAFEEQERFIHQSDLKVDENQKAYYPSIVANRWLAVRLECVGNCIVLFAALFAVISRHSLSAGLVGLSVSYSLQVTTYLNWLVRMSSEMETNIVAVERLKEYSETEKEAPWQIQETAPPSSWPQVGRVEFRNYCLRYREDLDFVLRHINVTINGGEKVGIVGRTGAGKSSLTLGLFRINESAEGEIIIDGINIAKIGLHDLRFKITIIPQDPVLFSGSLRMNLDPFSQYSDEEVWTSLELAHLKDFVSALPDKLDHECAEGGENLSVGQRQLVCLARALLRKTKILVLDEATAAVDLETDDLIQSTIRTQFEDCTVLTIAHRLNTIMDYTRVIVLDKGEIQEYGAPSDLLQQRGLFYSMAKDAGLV

Consider `COc1cc(-c2nc(SCC(=O)NC(=O)Nc3ccccn3)nc(Nc3cccc(Cl)c3)c2C#N)cc(OC)c1OC`, for which the “fold change (FC)” value came out at 4.56 in [1], 135.03 in data set [2], 9.75 in data set [4] and 837.2 in data set [5]. Further, the values for the Activity result in data set [3] and in data set [8] were “Active” and “Not Active”, respectively. For the same molecule, the inhibition result with SW-620 is “inactive”. In data set [6], the EC50 was determined as 970 nM. Besides, in data set [7], the “inhibition (INH)” value was “Dose-dependent effect”. Further, the viability at 72 h, 2 µM in [9] is greater than 90%.

These data come from ChEMBL document CHEMBL4138318, “Discovery of 5-Cyano-6-phenylpyrimidin Derivatives Containing an Acylurea Moiety as Orally Bioavailable Reversal Agents against P-Glycoprotein-Mediated Mutidrug Resistance” (J Med Chem, 2018).
